Calls of active or inactive are those of the source. The rule behind the calls is not given here.
Experiments:
[1] = test system: MDA-MB-231; test: Antimetastatic activity against human MDA-MB-231 cells xenografted in BALB/c nu mouse assessed as down regulation of H3K79me2 expression in tumor tissue at 5 to 15 mg/kg, ip administered thrice per week for 38 days measured 1 week post last dose by H and E staining based immunohistochemical analysis; assay type: functional, organism-based; details: dose 5-15 mg/kg, time 45.0 day
Summary of the method: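 Tumors and lungs from orthotopic MDA-MB-231/Luc nude mice (ip dosing three times weekly, 38 days) fixed in 4% PFA, paraffin-embedded, sectioned, antigen-retrieved. Lungs H&E-stained for metastatic cells; tumor sections immunostained for Ki67, H3K79me2, E-cadherin, vimentin with HRP detection, hematoxylin counterstain, imaged at 200×.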

[2] = test system: MDA-MB-231; test: Antitumor activity against human MDA-MB-231 cells xenografted in BALB/c nu mouse assessed as tumor growth inhibition at 5 mg/kg, ip administered thrice per week for 38 days by caliper method relative to control; assay type: functional; details: MDA-MB-231, ip, 912 h, time 38 day, read-out: TGI
Summary of the method: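 Female BALB/c-nu mice (5–6 wk) given 1 × 10⁷ luciferase-expressing MDA-MB-231 cells in 50:50 DMEM/Matrigel into the fourth fat pad; randomized after 10 days (six per group). Dosed ip in EtOH/Cremophor/saline (5:5:90) three times weekly for 38 days. Tumor L, W, H measured by caliper, volume = LWH/2; body weight weekly; tumors excised and weighed at termination.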

[3] = test system: MDA-MB-231; test: Antitumor activity against human MDA-MB-231 cells xenografted in ip dosed BALB/c nu mouse assessed as down regulation of H3K79me2 expression in tumor tissue administered thrice per week for 38 days measured 1 week post last dose by Western blot analysis; assay type: functional, organism-based; details: dose 5-15 mg/kg, time 45.0 day
Summary of the method: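 Frozen tumor portions from the orthotopic MDA-MB-231 nude mouse study homogenized in complete lysis buffer; protein by Bradford assay. Western blotting for H3K79me2, E-cadherin and vimentin, β-actin internal control, band intensities semi-quantified; three separate experiments.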

[4] = Selectivity ratio of IC50 for human MCF-10A cells to IC50 for human SK-HEP1 cells
Summary of the method: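 Cytotoxicity by SRB assay: cells seeded in 96-well plates and treated with compounds; fixed, stained with 0.4% SRB in 1% acetic acid, dye dissolved in 10 mM Tris (pH 10.0), absorbance read at 515 nm. IC50 by non-linear regression, means of at least three experiments; ratio of MCF10A IC50 to cancer-line IC50.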

For `O=C(NCC[Se][Se]CCNC(=O)/C(Cc1ccccc1)=N/O)/C(Cc1ccccc1)=N/O`, the Activity [1] was “Active”, the inhibition in vivo at 5 mg/kg [2] was 45.5% and the Activity [3] was “Dose-dependent effect”. The “Ratio IC50” value [4] was over 100.
